# The source made the active and inactive calls.
# Assays:
# Mus musculus [1] = assay: Antinociceptive activity in ICR mouse assessed as warm-water tail-withdrawal latency at 1 nmol, icv by tail flick assay; type: functional
# Outline: (§1)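 Male ICR mice dosed i.c.v. in 5 µL (test compounds in 100% DMSO, morphine in water) under light ether anaesthesia. Tail withdrawal from 55 °C water, 10 s cutoff, tested 10–180 min post-injection. %MPE computed against pre-drug baseline. A50 with 95% confidence limits by linear regression at time of peak effect.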
# Mus musculus [2] = assay: Antinociceptive activity in icv dosed ICR mouse assessed as warm-water tail-withdrawal latency administered bid for 3 days; type: functional
# [3] = Activity at human MOR/mouse DOR expressed in CHO cells assessed as inhibition of DAMGO-mediated forskolin-stimulated cAMP accumulation at 30 nM after 20 hrs by scintillation counting analysis; type: functional
# Outline: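 CHO cells stably co-expressing human MOR and cMyc-tagged mouse DOR were pretreated 20 h with 30 nM drug or medium, then washed. They were preincubated 20 min with 500 µM IBMX, then given 15 min with IBMX, 100 µM forskolin and graded DAMGO at 37 °C. cAMP was measured by [3H]cAMP–protein kinase binding against a standard curve.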
# [4] = tested on: Delta-type opioid receptor; assay: Agonist activity at delta opioid receptor expressed in rat/mouse NG108-15 cells assessed as [35S]GTPgammaS binding at 10 uM by scintillation counting analysis; type: functional, cell-based
# Outline: (§2)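 NG108-15 cell membranes (50 µg protein), 3 h at 25 °C, pH 7.4 Tris buffer with 100 mM NaCl, 10 mM MgCl2, 1 mM EDTA, 1 mM DTT, 0.1% BSA, GDP 40 µM and [35S]GTP-γ-S 50 pM. Nonspecific binding with 40 µM GTP-γ-S; filtration and scintillation counting. Stimulation = (S−B)/B×100, with Emax relative to DADLE. Curves were ten points, ≥3 experiments pooled. Ke was taken from the shift in standard agonist EC50.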
# CHO [5] = assay: Activity at human MOR/mouse DOR expressed in CHO cells assessed as increase in forskolin-stimulated cAMP accumulation at 30 nM after drug exposure for 20 hrs followed by washout; type: functional, cell-based
# Outline: (§3)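 MOR/DOR co-expressing CHO cells (mouse N-cMyc DOR + human MOR) exposed 20 h to drug, then washed three times with serum-free medium and preincubated 20 min at 37 °C with IBMX 500 µM. Then 10 min at 37 °C with forskolin 100 µM/IBMX 500 µM, with or without 10 µM naloxone. Read-out was cAMP by [3H]cAMP–protein kinase binding against a standard curve. Mean of n=3.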
# Mu-type opioid receptor [6] = molecular target: T1, Mu-type opioid receptor (Homo sapiens, UniProt P35372); assay: Agonist activity at human mu opioid receptor expressed in CHO cells assessed as [35S]GTPgammaS binding by scintillation counting analysis relative to DAMGO; type: functional, cell-based
# Outline: (§4)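 Human KOR or MOR in CHO cell membranes (50 µg protein), 3 h at 25 °C, pH 7.4 Tris buffer with 100 mM NaCl, 10 mM MgCl2, 1 mM EDTA, 1 mM DTT, 0.1% BSA, GDP 40 µM and [35S]GTP-γ-S 50 pM. Stimulation = (S−B)/B×100, with Emax relative to U69,593 (KOR) or DAMGO (MOR). Curves were ten points, ≥3 experiments pooled. Antagonist Ke was taken from the shift in standard agonist EC50.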
# CHO [7] = assay: Activity at human MOR/mouse DOR expressed in CHO cells assessed as increase in forskolin-stimulated cAMP accumulation at 30 nM after drug exposure for 20 hrs followed by washout in the presence of naloxone; type: functional, cell-based; outline: as §3
# [8] = molecular target: T2, Kappa-type opioid receptor (Homo sapiens, UniProt P41145); assay: Agonist activity at human kappa opioid receptor expressed in CHO cells assessed as [35S]GTPgammaS binding at 10 uM by scintillation counting analysis; type: functional, cell-based; outline: as §4
# Mus musculus [9] = assay: Antinociceptive activity in icv dosed ICR mouse assessed as warm-water tail-withdrawal latency by tail flick assay; type: functional; outline: as §1
# Mus musculus [10] = assay: Antinociceptive activity in icv dosed ICR mouse assessed as warm-water tail-withdrawal latency by tail flick assay in presence of naloxone; type: functional, organism-based
# [11] = tested on: Delta-type opioid receptor; assay: Antagonist activity at delta opioid receptor expressed in rat/mouse NG108-15 cells assessed as [35S]GTPgammaS binding by scintillation counting analysis; type: functional, cell-based; outline: as §2
# [12] = molecular target: T2, Kappa-type opioid receptor; assay: Binding affinity to kappa opioid receptor by radioligand binding assay
# [13] = molecular target: T3, Delta-type opioid receptor (Homo sapiens, UniProt P41143); assay: Binding affinity to delta opioid receptor by radioligand binding assay
# Outline: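 Membranes from CHO cells stably expressing human DOR; [³H]DADLE at ~2 nM, displaced by 10 drug concentrations. Incubated 2 h at 25 °C in 50 mM Tris-HCl pH 7.4 with protease inhibitors, ~30 µg protein; triplicates; filtration and scintillation counting. Nonspecific binding defined with 20 µM levallorphan. Three experiments pooled and fitted for IC50.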
# Mu-type opioid receptor [14] = molecular target: T1, Mu-type opioid receptor; assay: Binding affinity to mu opioid receptor by radioligand binding assay
# CHO [15] = assay: Activity at human MOR/mouse DOR expressed in CHO cells assessed as increase in forskolin-stimulated cAMP accumulation at 1 uM after drug exposure for 20 hrs followed by washout in the presence of naloxone; type: functional, cell-based; outline: as §3
# CHO [16] = assay: Activity at human MOR/mouse DOR expressed in CHO cells assessed as increase in forskolin-stimulated cAMP accumulation at 1 uM after drug exposure for 20 hrs followed by washout; type: functional, cell-based; outline: as §3
# Mus musculus [17] = assay: Antinociceptive activity in ICR mouse assessed as warm-water tail-withdrawal latency at 0.1 to 100 nmol, icv bid for 3 days relative to naive control; type: functional
# Mus musculus [18] = assay: Antinociceptive activity in ICR mouse assessed as warm-water tail-withdrawal latency at 10 nmol, icv by tail flick assay; type: functional; outline: as §1
# [19] = molecular target: T2, Kappa-type opioid receptor; assay: Agonist activity at human kappa opioid receptor expressed in CHO cells assessed as [35S]GTPgammaS binding by scintillation counting analysis relative to U69,593; type: functional, cell-based; outline: as §4
# [20] = molecular target: T2, Kappa-type opioid receptor; assay: Agonist activity at human kappa opioid receptor expressed in CHO cells assessed as [35S]GTPgammaS binding by scintillation counting analysis; type: functional, cell-based; outline: as §4
# [21] = molecular target: T2, Kappa-type opioid receptor; assay: Displacement of [3H]U69,593 from human kappa opioid receptor expressed in CHO cells by scintillation counting analysis; type: cell-based
# Mu-type opioid receptor [22] = molecular target: T1, Mu-type opioid receptor; assay: Displacement of [3H]DAMGO from human mu opioid receptor expressed in CHO cells by scintillation counting analysis; type: cell-based
# Homo sapiens [23] = organism: Homo sapiens; assay: Selectivity ratio of Ki for human mu opioid receptor to Ki for human delta opioid receptor
# Mu-type opioid receptor [24] = molecular target: T1, Mu-type opioid receptor; assay: Agonist activity at human mu opioid receptor expressed in CHO cells assessed as [35S]GTPgammaS binding by scintillation counting analysis; type: functional, cell-based; outline: as §4
# Homo sapiens [25] = organism: Homo sapiens; assay: Selectivity ratio of Ki for human kappa opioid receptor to Ki for human delta opioid receptor
# [26] = molecular target: T3, Delta-type opioid receptor; assay: Displacement of [3H]DADLE from human delta opioid receptor expressed in CHO cells by scintillation counting analysis; type: cell-based
# [27] = Agonist activity at delta opioid receptor expressed in rat/mouse NG108-15 cells assessed as [35S]GTPgammaS binding by scintillation counting analysis relative to DADLE; type: functional, cell-based; outline: as §2
# cells = conditions: CHO, 20 h
# [28] = Activity at human MOR/mouse DOR expressed in CHO cells assessed as inhibition of DAMGO-mediated forskolin-stimulated cAMP accumulation after 20 hrs by scintillation counting analysis relative to morphine; type: functional
# Outline: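 CHO cells stably co-expressing human MOR and N-cMyc-tagged mouse DOR, treated 20 h with drug (morphine 1 µM; test compounds 30 nM) or medium. Cells washed, 20 min in serum-free medium with 500 µM IBMX at 37 °C, then 15 min with IBMX plus 100 µM forskolin and graded DAMGO. Acid-extracted cAMP measured by [³H]cAMP protein-kinase binding competition. DAMGO EC₅₀ expressed as fold over control cells; n=3.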
# T1 sequence (P35372 whole entry): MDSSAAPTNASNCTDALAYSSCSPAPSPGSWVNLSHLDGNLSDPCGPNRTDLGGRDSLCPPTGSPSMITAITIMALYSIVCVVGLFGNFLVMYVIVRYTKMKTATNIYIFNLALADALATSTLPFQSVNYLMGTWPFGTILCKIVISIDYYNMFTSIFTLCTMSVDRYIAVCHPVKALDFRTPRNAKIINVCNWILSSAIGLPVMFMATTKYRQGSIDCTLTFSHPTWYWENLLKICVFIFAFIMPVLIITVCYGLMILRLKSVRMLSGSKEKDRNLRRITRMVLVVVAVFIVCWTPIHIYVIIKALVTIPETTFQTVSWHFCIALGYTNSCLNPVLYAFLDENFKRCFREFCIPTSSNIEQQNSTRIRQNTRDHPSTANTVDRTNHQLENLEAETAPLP
# T2 sequence (P41145 whole entry): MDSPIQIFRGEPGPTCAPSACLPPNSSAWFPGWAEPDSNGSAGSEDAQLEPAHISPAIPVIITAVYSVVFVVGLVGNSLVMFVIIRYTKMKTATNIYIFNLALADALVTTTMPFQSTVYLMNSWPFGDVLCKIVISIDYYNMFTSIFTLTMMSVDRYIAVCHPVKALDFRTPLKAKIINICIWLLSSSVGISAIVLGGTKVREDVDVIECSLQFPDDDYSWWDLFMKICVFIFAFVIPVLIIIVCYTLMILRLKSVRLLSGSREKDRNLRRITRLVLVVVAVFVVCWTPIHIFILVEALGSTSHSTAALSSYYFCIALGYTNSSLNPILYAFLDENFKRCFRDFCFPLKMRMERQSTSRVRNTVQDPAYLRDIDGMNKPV
# T3 sequence (P41143 whole entry): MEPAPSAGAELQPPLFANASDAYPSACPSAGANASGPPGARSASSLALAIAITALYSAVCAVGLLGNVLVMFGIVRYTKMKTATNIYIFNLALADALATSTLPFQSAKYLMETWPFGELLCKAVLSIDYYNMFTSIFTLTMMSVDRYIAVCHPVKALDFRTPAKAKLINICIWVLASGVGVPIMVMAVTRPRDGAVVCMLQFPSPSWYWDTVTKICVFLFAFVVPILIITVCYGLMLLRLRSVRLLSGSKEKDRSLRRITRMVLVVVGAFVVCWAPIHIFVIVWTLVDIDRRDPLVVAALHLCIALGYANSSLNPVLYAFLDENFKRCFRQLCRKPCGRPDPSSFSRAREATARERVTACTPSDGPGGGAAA
Structure (SMILES),%max (Mus musculus [1]),Emax (Mu-type opioid receptor [6]),A50 (Mus musculus [9]),Activity (Mus musculus [9]),Activity (Mus musculus [10]),Ke [11],Ki [21],Ki (Mu-type opioid receptor [22]),Ratio Ki (Homo sapiens [23]),EC50 (Mu-type opioid receptor [24]),Ratio Ki (Homo sapiens [25]),Ki [26],Emax [27],further results
Oc1ccc2c3c1O[C@H]1c4ncc(-c5ccc(Cl)cc5)cc4C[C@@]4(OCCCc5ccccc5)[C@@H](C2)N(CC2CC2)CC[C@]314,75%,72%,0.35 nmol,Dose-dependent effect,inactive,0.091 nM,,,,,,,,A50 (Mus musculus [2]): 2.78 nmol; Emax at 0.03 µM [3]: 40%; Activity [4]: inactive; Activity (CHO [5]): inactive; Activity (CHO [7]): inactive; Activity [8]: inactive
Oc1ccc2c3c1O[C@H]1c4ncc(-c5ccc(Cl)cc5)cc4C[C@@]4(O)[C@@H](C2)N(CC2CC2)CC[C@]314,,,,,,,,,,,,,,Ki [12]: 20 nM; Ki [13]: 2.2 nM; Ki (Mu-type opioid receptor [14]): 51 nM
CN1CC[C@]23c4c5ccc(O)c4O[C@H]2[C@@H](O)C=C[C@H]3[C@H]1C5 [MORPHINE],,,0.43 nmol,,,,,,,,,,,Activity (CHO [15]): Active; Activity (CHO [16]): Active; A50 (Mus musculus [2]): 19.04 nmol; fold change (FC) (Mus musculus [17]): 44; %max (Mus musculus [18]): 100%
CO[C@@]12Cc3cc(-c4ccc(Cl)cc4)cnc3[C@@H]3Oc4c(O)ccc5c4[C@@]31CCN(C)[C@@H]2C5,,118%,1.44 nmol,Dose-dependent effect,inactive,1.6 nM,28 nM,7.89 nM,4.8,379 nM,17,1.63 nM,,Emax [19]: 36%; Activity [4]: inactive; EC50 [20]: 633 nM; %max (Mus musculus [18]): 98%
CN1CC[C@]23c4c5ccc(O)c4O[C@H]2c2ncc(-c4ccc(Cl)cc4)cc2C[C@@]3(OC/C=C/c2ccccc2)[C@H]1C5,91%,130%,0.23 nmol,Dose-dependent effect,inactive,,1.55 nM,0.41 nM,0.36,4.27 nM,1.4,1.14 nM,84%,
CN1CC[C@]23c4c5ccc(O)c4O[C@H]2c2ncc(-c4ccc(Cl)cc4)cc2C[C@@]3(O)[C@H]1C5,,,,,,,,,,,,,,Ki [12]: 468 nM; Ki [13]: 3.9 nM; Ki (Mu-type opioid receptor [14]): 230 nM
CN1CC[C@]23c4c5ccc(O)c4O[C@H]2c2ncc(-c4ccc(Cl)cc4)cc2C[C@@]3(OC(=O)Cc2ccccc2)[C@H]1C5,,122%,,,,3.38 nM,17 nM,1.43 nM,1.5,87 nM,18,0.97 nM,27%,Emax [19]: 36%; EC50 [20]: 109 nM
CN1CC[C@]23c4c5ccc(O)c4O[C@H]2c2ncc(-c4ccc(Cl)cc4)cc2C[C@@]3(OCCCc2ccccc2)[C@H]1C5,92%,125%,0.23 nmol,Dose-dependent effect,inactive,,1.53 nM,0.54 nM,0.52,2.15 nM,1.5,1.04 nM,85%,Emax at 0.03 µM [3]: 20%; EC50 (cells): 0.34 nM; Activity (CHO [5]): Active; fold change (FC) [28]: 7; Activity (CHO [7]): Active; Activity [8]: inactive
